# PfGluPho inh – PfG6PD (Plasmodium falciparum) enzyme inhibition. PfGluPho enzyme, NADPH resazurin-diaphorase fluorescence. inhibition, % at 20 µM. 350,000 compounds, 0.78% hits. AID 504690;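 active means inhibition reaching at least a set limit at 20 µM in the primary screen, cut at about 59% in these data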;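 further: 0% = DMSO wells with substrate and 100% = DMSO wells lacking glucose-6-phosphate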
# G6PDH counter – counter-screen for G6PDH assay hits: L. mesenteroides G6PDH inhibition; 200,000 compounds, 0.12% hits; Purified L. mesenteroides G6PDH, diaphorase/resazurin coupled fluorescence, 45 min; inhibition, % at 5 µM; in the data active means inhibition above about 50%
# HKDC1 inhibitor – blocks human hexokinase HKDC1 activity | Q2TB90 | recombinant HKDC1, G6PDH/diaphorase resazurin coupled fluorescence | inhibition, % at 20 µM | 340,000 compounds, 0.16% hits;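 active means inhibition above about 35% when tested at 20 µM, limit read from the data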;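 further: plate controls were DMSO wells with enzyme for no effect and DMSO wells lacking enzyme for full effect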
# Target sequence (Q2TB90 whole entry, looked up): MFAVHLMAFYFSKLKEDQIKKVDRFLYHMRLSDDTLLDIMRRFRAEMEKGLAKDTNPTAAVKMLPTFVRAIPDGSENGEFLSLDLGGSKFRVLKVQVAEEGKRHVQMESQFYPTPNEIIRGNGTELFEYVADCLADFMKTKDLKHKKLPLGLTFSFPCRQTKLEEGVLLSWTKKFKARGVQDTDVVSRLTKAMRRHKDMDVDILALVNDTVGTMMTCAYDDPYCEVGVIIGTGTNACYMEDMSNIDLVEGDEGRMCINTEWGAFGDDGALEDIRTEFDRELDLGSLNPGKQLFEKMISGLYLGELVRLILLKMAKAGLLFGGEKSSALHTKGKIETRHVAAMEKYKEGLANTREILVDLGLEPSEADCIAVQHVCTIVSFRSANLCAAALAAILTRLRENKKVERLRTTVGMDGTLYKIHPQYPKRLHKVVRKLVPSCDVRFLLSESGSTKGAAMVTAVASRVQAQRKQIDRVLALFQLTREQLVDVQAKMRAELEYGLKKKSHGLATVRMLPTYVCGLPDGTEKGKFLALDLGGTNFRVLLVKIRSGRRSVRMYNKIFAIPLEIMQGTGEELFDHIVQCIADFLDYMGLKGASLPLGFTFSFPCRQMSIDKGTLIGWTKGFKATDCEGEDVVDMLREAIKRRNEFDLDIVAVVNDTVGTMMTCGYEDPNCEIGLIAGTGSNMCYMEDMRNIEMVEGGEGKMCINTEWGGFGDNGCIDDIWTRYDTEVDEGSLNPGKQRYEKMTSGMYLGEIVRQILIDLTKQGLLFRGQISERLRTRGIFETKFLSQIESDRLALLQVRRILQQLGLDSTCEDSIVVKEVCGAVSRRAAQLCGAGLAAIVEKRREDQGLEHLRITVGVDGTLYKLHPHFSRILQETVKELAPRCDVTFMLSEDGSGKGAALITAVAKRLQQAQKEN
#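 Assay system: in-house recombinant HK5 (HKDC1) enzyme. Input: HKDC1 at 5 µg/mL. Medium: Tris pH 8.0 buffer with MgCl2, Tween-20, BSA, BME. Dosing: single 20 µM dose. Schedule: 90 min reaction incubation at room temperature, dark. Signal: resazurin-to-resorufin fluorescence via G6PDH and diaphorase coupling, 525/613 nm. Controls: DMSO-enzyme wells negative, buffer-substituted wells positive.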
# Diaphorase inh – counter-screen for diaphorase-based assays: diaphorase inhibitors and chemical oxidizers. diaphorase resazurin-to-resorufin fluorescence, NADH, 16 min; bacterial (C. kluyveri) enzyme, not human. inhibition, % at 20 µM. 190,000 compounds, 0.69% hits;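 active means primary screen inhibition at 20 µM above a set limit, cut at about 50% in these data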;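 further: plate controls were DMSO with full reaction for no effect and wells lacking NADH for full effect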
#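 controls = No-NADH positive control and DMSO neutral control | system = Clostridium kluyveri diaphorase enzyme | timing = reaction incubation of 16 min at room temperature | signal = resorufin fluorescence 544/590 nm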
# TbHK1 inh – blocks Trypanosoma brucei hexokinase 1 activity; 220,000 compounds, 0.11% hits; AID 1430; recombinant TbHK1, G6PDH-coupled NADH A340; inhibition, % at 10 µM;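 active means inhibition of 50% or more in the single-dose primary screen; inactive means inhibition below 50%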
# PfGluPho conf – PfG6PD inhibition, single-dose confirmed; 2,400 compounds, 34% hits; shares compounds with PfGluPho inh; recombinant PfGluPho, NADPH-diaphorase-resazurin fluorescence; AID 504753; inhibition, % at 20 µM;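 active means inhibition of at least 50% at 20 µM in any single replicate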;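 further: 0% = DMSO with substrate and 100% = DMSO lacking glucose-6-phosphate substrate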
# Diaphorase 10uM – inhibits diaphorase or oxidizes, flagging false PfG6PD hits | shares compounds with PfGluPho inh | diaphorase-coupled resazurin reduction, fluorescence, NADPH 10 uM | inhibition, % at 20 µM | 820 compounds, 39% hits | AID 504862;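 active means average inhibition reaching 50% or more with the compound at 20 µM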;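 further: resorufin red fluorescence formed as diaphorase reduces resazurin using NADPH; 0% = DMSO with enzyme and 100% = DMSO without enzyme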
# Diaph ctr 30uM – inhibits diaphorase or oxidizes, flagging false PfG6PD hits; Diaphorase/resazurin coupled assay, resorufin fluorescence, 30 uM NADPH; 820 compounds, 29% hits; shares compounds with PfGluPho inh; inhibition, % at 20 µM;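 active means inhibition averaging 50% or more, tested at 20 µM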;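 further: 0% = DMSO with enzyme and 100% = DMSO wells lacking diaphorase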
# Active calls of the source: *; . = not tested or not shown. Compounds with a hit are over-represented: about 1.2% of the library has one in this group of screens.
SMILES,PfGluPho inh,G6PDH counter,HKDC1 inhibitor,Diaphorase inh,TbHK1 inh,PfGluPho conf,others
CN(C(=S)Nc1ccc(Oc2ccccc2)cc1)c1ccc(O)cc1,78*,17,6,42,4,11,
Cc1ccnc(SCCn2c(N3CC(C)OC(C)C3)nc3c2c(=O)n(C)c(=O)n3C)n1 (stereo not drawn),-5,0,-1,4,-4,.,
CCOCc1nc(N)nc(N)c1-c1cccc(Cl)c1,19,.,.,.,.,.,
Cc1ccc2cc(C#N)c(SCc3nnc(-c4ccccc4[N+](=O)[O-])o3)nc2c1,-8,-10,2,19,-2,.,
ClC(Cl)(c1nnnn1-c1ccccc1)c1nnnn1-c1ccccc1,88*,-9,8,19,15,78*,Diaphorase 10uM=-8;Diaph ctr 30uM=-6
COc1ccccc1OCCn1ccnc1,-6,.,-7,.,.,.,
O=C(c1ccco1)N1CCN(C(=O)c2ccc(-c3ccc([N+](=O)[O-])cc3)o2)CC1,64*,.,7,.,.,-6,
N#Cc1ccc(N/N=C/c2ccccc2)c([N+](=O)[O-])c1,2,11,-5,16,-9,.,
Cc1cccc(NC(=O)CSc2cccc3cccnc23)c1,7,.,-5,.,.,.,
Cn1c(CN2CCN(C(=O)c3ccc(F)cc3)CC2)nc2cc([N+](=O)[O-])ccc21,-20,-4,1,14,-14,.,
O=S(=O)(N=C1C=CC(=NS(=O)(=O)c2ccccc2)c2ccccc21)c1ccccc1,62*,.,.,.,.,35,
CC(C)CN(C(=O)CN(C)CC(=O)Nc1ccc(Cl)c(C(F)(F)F)c1)c1c(N)n(CC(C)C)c(=O)[nH]c1=O,-9,.,2,.,.,.,
COc1cccc(C(=O)Nc2nnc(C(C)C)s2)c1,91*,0,0,2,0,56*,Diaphorase 10uM=59*;Diaph ctr 30uM=45
N#Cc1c(N2CCCC2)nc(N)c2c(N)nc(N3CCCC3)cc12,107*,-58,20,-57,3,29,
O=C(N/N=C/c1ccc(N2CCCCC2)o1)c1ccccc1,17,10,3,13,29,.,
O=C(c1ccccc1Cl)N(C(=O)c1ccccc1Cl)c1nccc(-c2cccs2)n1,110*,21,8,22,-5,69*,Diaphorase 10uM=73*;Diaph ctr 30uM=65*
O=C1C=CC(=O)N1CCCCCCCCCCN1C(=O)C=CC1=O,84*,.,3,.,.,55*,Diaphorase 10uM=-20;Diaph ctr 30uM=-25
CCOC(=O)c1c(C)oc2c1c(CN1CCN(C(=O)OCC)CC1)c(O)c1ccccc12,30,40,12,36,19,.,
CCOc1ccccc1N=NC1C(=O)N(C(N)=S)N=C1C (stereo not drawn),-12,.,-2,.,.,.,
COc1ccc(C(=O)NNC(=S)NC(=O)c2ccc(Cl)cc2)cc1,-11,.,-7,.,.,.,
Cc1cccc(N/N=C/c2ccc(O)c(O)c2O)c1,84*,.,14,.,-16,44,
CCOC(=O)/C(=C\c1cccc(O)c1)c1nc2sc(C)c(C)c2c(=O)[nH]1,69*,-10,3,12,25,20,
Cc1oc2c(c1C(=O)O)C(=O)c1ccccc1C2=O,32,44,14,7,-4,.,
CC1(c2ccc([N+](=O)[O-])cc2)Nc2ccccc2S1 (stereo not drawn),72*,.,5,.,.,-2,
COc1ccc(/C=N/Nc2nncn2N)cc1Br,79*,.,14,.,.,40,
SMILES,PfGluPho inh,G6PDH counter,HKDC1 inhibitor,Diaphorase inh,TbHK1 inh,PfGluPho conf,others
CCOC(=O)c1c(C)n(C)c2cc(OCCN(CC)CC)ccc12,-11,2,0,18,5,.,
Cc1ccc(-c2c(C(=O)N/N=C/c3ccc(C)o3)nnn2-c2nonc2N)cc1,79*,.,1,.,.,60*,Diaphorase 10uM=63*;Diaph ctr 30uM=47
COc1cccc(/C=C2/CCC(CN(C)C)C2=O)c1 (stereo not drawn),70*,.,17,.,.,39,
Cc1cc(O)c(C(C)C)cc1N=Cc1cc([N+](=O)[O-])ccc1O,82*,.,21,.,-33,23,
O=C(Cc1cccs1)NCc1ccccc1Br,-6,.,-1,.,.,.,
CCn1c(SCC(=O)N/N=C/C=C\c2ccco2)nc2ccccc21,48,-18,-9,22,-28,.,
COC(=O)c1ccc(CO/N=C/c2ccc(OC)cc2OC)cc1,12,.,0,.,.,.,
CC(C)(C)Nc1nc(-c2ccc3c(c2)CCN3C(=O)C2CC2)cs1,70*,.,-12,.,.,17,
CCOC(=O)Nc1ccc(C)cc1NC(=O)OCC,0,5,-6,9,-5,.,
O=C1c2ccccc2-c2onc3c(N4CCN(CCO)CC4)cc(N4CCN(C(=O)c5ccco5)CC4)c1c23,75*,.,24,.,.,35,
Cc1cccc(C)c1OCCCN1CCOCC1,3,.,0,.,.,.,
O=[N+]([O-])c1cccc(C(=Nc2ccccc2Cl)NO)c1,20,-12,-2,10,1,.,
COc1ccc(NC(=O)n2ncc3c(C)cccc32)cc1,69*,.,2,.,.,20,
COc1cc(NCc2ccccc2)c2ncn(C(C)C)c2c1,61*,.,7,.,.,56*,Diaphorase 10uM=-3;Diaph ctr 30uM=-10
CCC(C)c1ccccc1OCCn1ccnc1 (stereo not drawn),70*,5,2,11,28,56*,Diaphorase 10uM=35;Diaph ctr 30uM=31
Oc1ccc(NCc2ccccc2OCc2ccccc2F)cc1,76*,2,20,36,-4,42,
CN1CC2=Cc3ccccc3OC23Oc2ccccc2C=C3C1,120*,8,10,5,2,90*,Diaphorase 10uM=86*;Diaph ctr 30uM=75*
Cc1ccc(NS(=O)(=O)c2ccccc2)c(NS(=O)(=O)c2ccccc2)c1,4,.,1,.,.,.,
Cc1ccc(S(=O)(=O)N2CCOC23CCN(S(=O)(=O)c2c(C)cc(C)cc2C)CC3)cc1,-10,.,5,.,.,.,
Cc1cccc(-c2ccc3[nH]c4c(c3c2)CCN2C[C@@H]([C@H](C)OC(=O)Nc3ccccc3C)[C@@H](N(C)C(=O)Nc3ccccc3C)C[C@@H]42)c1,19,.,.,.,.,.,
C/C(=N\Nc1nc2c(s1)CCCC2)c1ccc(Cl)cc1,66*,-2,2,5,-7,-15,
O=C(c1ccc2c(c1)N(Cc1ccccc1F)C(=O)c1ccccc1S2)N1CCOCC1,69*,.,1,.,-9,35,
COc1ccc(-n2c(SCC#N)nc3c(sc(=S)n3-c3ccccc3)c2=O)c(OC)c1,91*,.,-2,.,.,41,
O=[N+]([O-])c1ccccc1C1Nc2cccc3cccc(c23)N1,67*,-18,30,57*,-10,8,
C/C(CCc1ccccc1)=N\NC(=O)c1ccccc1[N+](=O)[O-],0,1,-3,15,-2,.,
